# Reference: publication PMC2842018 (European journal of nuclear medicine and molecular imaging, 2008)
# Legend:
# glioblastoma = glioblastoma patients, radiotherapy plus temozolomide; ref [1]; cited from earlier work
# α3 integrin = conditions: ovarian cancer, ref [7]; cited from earlier work
# [1] = system: U-87MG cells (α3 integrin); test: Fluorescence microscopy of U-87MG cells stained with biotinylated LXY1; type: cell-based, human
# How it was run: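 U-87MG cells at 80–90% confluence were dissociated with 0.05% trypsin-EDTA. Each sample (3×10⁵ cells) was incubated with biotinylated peptide in PBS with 10% FBS and 1 mM MnCl2 for 30 min on ice, washed three times, given streptavidin-Alexa488 for 30 min and washed once. Cells were cytospun onto slides (2000 rpm, 2 min), mounted with DAPI medium and viewed by fluorescence microscopy. For blocking, unlabeled peptide or anti-α3 integrin antibody (clone P1B5) was co-incubated.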
compound,measurement,setting,value
Cn1nnc2c(C(N)=O)ncn2c1=O [temozolomide],median survival,glioblastoma,14.6 months
cDGXGXXc,binding preference and specificity,α3 integrin,bind preferentially to ovarian cancer with high specificity against α3 integrin
cdGLGBNc (disulfide) [LXY1],blocking of cell staining by biotinylated LXY1,"[1]; excess unlabeled LXY1 or anti-α3 antibody (clone P1B5) as blocker, streptavidin-Alexa488",almost completely abolished
cdGLGBNc-linker-linker-Biotin (disulfide) [LXY1-biotin],staining of U-87MG cells,"[1]; biotinylated LXY1 30 min, streptavidin-Alexa488 30 min, DAPI counterstain",Strong staining
